Measurements: ChEMBL document CHEMBL1125311, “Inhibition of human leukocyte elastase. 4. Selection of a substituted cephalosporin (L-658,758) as a topical aerosol” (J Med Chem, 1992)

How the values were obtained:
[1] = target: T1, Neutrophil elastase (Homo sapiens) (UniProt P08246)
T1 sequence (whole entry): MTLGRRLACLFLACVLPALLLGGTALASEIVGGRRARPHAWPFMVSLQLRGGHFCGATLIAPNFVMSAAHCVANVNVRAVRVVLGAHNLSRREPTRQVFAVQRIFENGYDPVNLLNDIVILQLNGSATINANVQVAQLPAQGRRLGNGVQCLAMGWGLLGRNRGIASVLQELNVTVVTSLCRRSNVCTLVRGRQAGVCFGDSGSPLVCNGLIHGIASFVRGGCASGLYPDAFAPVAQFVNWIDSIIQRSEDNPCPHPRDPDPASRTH

[2] = tested on: Cricetinae gen. sp.; test: Compound was evaluated in vivo for inhibition of HLE-induced hemorrhage in hamster lung at 200 microg after 180 min of administration; type: functional, Cricetulus griseus
Procedure, shortened: (§1)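 Hamster duration protocol: 200 μg/animal given intratracheally 60, 120, 180 or 240 min before IT HLE instillation; hemorrhage scored after 3 h as hemoglobin (414 nm) in saline lung lavage, relative to vehicle-treated animals; three animals per point. T50 taken as time at which 50% inhibition is still obtained.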

[3] = Half-life value of the compound.; type: ADME
Procedure, shortened: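 Chemical stability: compound dissolved at 1 mg/mL in 0.5 M MOPS, pH 8.0, held at 25 °C in capped vial; aliquots quenched in 2% aqueous TFA and analysed by reverse-phase HPLC over one to two half-lives. Peak areas fit to first-order decay F(t)=A/2^(t/t1/2) to give t1/2.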

[4] = tested on: Cricetinae gen. sp.; test: Compound was evaluated in vivo for inhibition of HLE-induced hemorrhage in hamster lung at 100 microg 30 min after administration; type: functional, Cricetulus griseus
Procedure, shortened: (§2)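 Hamster, intratracheal dosing of compound (per animal) 30 min before IT instillation of 50 μg HLE (50 units in Experimental); hemorrhage read 3 h later: lungs lavaged with saline, hemoglobin in lavage measured at 414 nm. Percent inhibition from drug-treated vs vehicle-treated hemorrhage; three animals per dose and time. Titration at 100, 30, 10, 3 μg/animal gives ED50.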

[5] = tested on: Cricetinae gen. sp.; test: Compound was evaluated in vivo for inhibition of HLE-induced hemorrhage in hamster lung at 10 microg 30 min after administration; type: functional, Cricetulus griseus
Procedure, shortened: as §2

[6] = organism: Rattus norvegicus; test: Inhibitory activity against Human Leukocyte Elastase by Lung Hemorrhage assay (at 250 ug/animal)
[7] = tested on: Cricetinae gen. sp.; test: Compound was evaluated in vivo for inhibition of HLE-induced hemorrhage in hamster lung at 200 microg 1 hr after administration prior to HLE; type: functional, Cricetulus griseus
Procedure, shortened: as §1

[8] = tested on: Cricetinae gen. sp.; test: Inhibitory activity against Human Leukocyte Elastase by Lung Hemorrhage assay (Effective dose at 15 microg); type: functional, Cricetulus griseus
[9] = tested on: Cricetinae gen. sp.; test: Compound was evaluated in vivo for inhibition of HLE-induced hemorrhage in hamster lung at 200 microg 2 hr after administration prior to HLE; type: functional, Cricetulus griseus
Procedure, shortened: as §1

[10] = tested on: Cricetinae gen. sp.; test: Compound was evaluated in vivo for inhibition of HLE-induced hemorrhage in hamster lung at 200 microg 4 hr after administration prior to HLE; type: functional, Cricetulus griseus
Procedure, shortened: as §1

[11] = tested on: Cricetinae gen. sp.; test: Compound was evaluated in vivo for inhibition of HLE-induced hemorrhage in hamster lung at 200 microg 3h after administration prior to HLE; type: functional, Cricetulus griseus
Procedure, shortened: as §1

[12] = tested on: Cricetinae gen. sp.; test: Compound was evaluated in vivo for inhibition of HLE-induced hemorrhage in hamster lung at 30 ug 30 min after administration prior to HLE; type: functional, Cricetulus griseus
Procedure, shortened: as §2

[13] = tested on: Cricetinae gen. sp.; test: Inhibitory activity against Human Leukocyte Elastase by Lung Hemorrhage assay (at 200 ug/animal); type: functional, Cricetulus griseus
Procedure, shortened: as §1

[14] = tested on: Cricetinae gen. sp.; test: Inhibitory activity against Human Leukocyte Elastase by Lung Hemorrhage assay ( at 30 min); type: functional, Cricetulus griseus
Procedure, shortened: as §2

[15] = tested on: Cricetinae gen. sp.; test: Compound was evaluated in vivo for inhibition of HLE-induced hemorrhage in hamster lung at 10 ug 30 min after administration prior to HLE; type: functional, Cricetulus griseus
Procedure, shortened: as §2

[16] = tested on: Cricetinae gen. sp.; test: Compound was evaluated in vivo for inhibition of HLE-induced hemorrhage in hamster lung at 100 microg 30 min after administration prior to HLE; type: functional, Cricetulus griseus
Procedure, shortened: as §2

[17] = tested on: Cricetinae gen. sp.; test: Inhibitory activity against Human Leukocyte Elastase by Lung Hemorrhage assay; type: functional, Cricetulus griseus
[18] = tested on: Cricetinae gen. sp.; test: Compound was evaluated in vivo for inhibition of HLE-induced hemorrhage in hamster lung at 30 microg 30 min after administration; type: functional, Cricetulus griseus
Procedure, shortened: as §2

Row | k obs / 1 [1] [M⁻¹ s⁻¹] | half-life [3] [h] | Structure (SMILES) | Inhibition [2] [%] | Inhibition [4] [%] | Inhibition [5] [%] | Inhibition [6] [%] | Inhibition [7] [%] | ED50 [8] [µg] | Inhibition [9] [%] | Inhibition [10] [%] | Inhibition [11] [%] | Inhibition [12] [%] | T50 [13] [min] | ED50 [14] [µg] | Inhibition [15] [%] | Inhibition [16] [%] | Inhibition [17] [%] | Inhibition [18] [%]
1 | 300 | 13 | CO[C@H]1C(=O)N2C(C(=O)N(C)CC(=O)O)=C(COC(C)=O)CS(=O)(=O)[C@H]12 | 54 | 90 | 67 | – | – | – | – | – | – | – | – | – | – | – | – | –
2 | 6200 | 22 | CO[C@H]1C(=O)N2C(C(=O)N(C)CC(=O)O)=C(CSc3nc(=O)c(=O)[nH]n3C)CS(=O)(=O)[C@H]12 | – | – | – | 82 | 94 | 400 | 90 | 37 | 64 | 94 | 180 | 10 | 56 | 98 | 86 | –
3 | 3700 | – | CO[C@H]1C(=O)N2C(C(=O)OC(C)(C)C)=C(CSc3nnnn3CC(=O)O)CS(=O)(=O)[C@H]12 | – | 89 | – | – | – | – | – | – | – | – | – | – | – | – | – | 77
